Test results from ChEMBL document CHEMBL4325822, “Discovery of a tetrazolyl β-carboline with in vitro and in vivo osteoprotective activity under estrogen-deficient conditions” (Medchemcomm, 2018).
One block for each molecule: values may come before it. Calls of active or inactive are those of the source. No cut-off for these calls is given here.

Legend:
[1] = biological target: T1, I-kappa-B kinase (Rattus norvegicus) (UniProt Q9QY78+G3V926+Q6TMG5); test: Inhibition of IKK in Sprague-Dawley rat calvarial osteoblasts assessed as reduction in TNFalpha-induced NFkB nuclear translocation at 10 nM after 24 hrs by immunofluorescence assay; format: cell-based; conditions: Calvarial osteoblast
How it was run: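 Primary rat osteoblasts on chamber slides given TNFα (10 ng·ml⁻¹) for 24 h, with or without treatment. Then 4% PFA fixation, 0.1% Triton X-100, anti-NF-κB overnight, and Cy3 anti-rabbit secondary. Fluorescence imaged at excitation 552 nm, emission 570 nm.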

[2] = biological target: T1, I-kappa-B kinase (Rattus norvegicus); test: Inhibition of IKK in Sprague-Dawley rat calvarial osteoblasts assessed as reduction in TNFalpha-induced NFkB signaling by measuring ratio of cytosolic p65 level to beta-actin level at 10 nM after 24 hrs by Western blot analysis (reference value: 0.99); format: cell-based; conditions: Calvarial osteoblast
Rattus norvegicus [3] = test: Antiosteoporotic activity in Sprague-Dawley rat model of OVX-induced bone loss assessed as mineral apposition rate at 100 ug/kg, sc administered 5 days/week for 12 weeks by microcomputed tomographic analysis (reference value: 0.169 +/- 0.004 umeter/day); format: functional
How it was run: (§1)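 Female Sprague-Dawley rats, 10-12 weeks old, ten per group, were ovariectomized and left 12 weeks for osteopenia. They were then dosed once daily by oral gavage for 12 weeks in 1% gum acacia vehicle. The estradiol arm received 100 µg·kg⁻¹ subcutaneously five days a week. Tetracycline and calcein were given intraperitoneally at 20 mg·kg⁻¹ each. Femur cross-sections (50 µm) were imaged by fluorescence microscopy for MAR and BFR.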

Rattus norvegicus [4] = test: Antiosteoporotic activity in Sprague-Dawley rat model of OVX-induced bone loss assessed as bone formation rate at 100 ug/kg, sc administered 5 days/week for 12 weeks by microcomputed tomographic analysis (reference value: 0.171 +/- 0.005 um3/um2/day); format: functional; how it was run: as §1
[5] = Toxicity in Sprague-Dawley rat model of OVX-induced bone loss assessed as uterine weight at 100 ug/kg, sc for 12 weeks (reference value: 0.12 +/- 0.02 g); format: organism-based; conditions: in vivo, 0.1 mg/kg, 2016 h
Rattus norvegicus [6] = test: (§2) Antiosteoporotic activity in Sprague-Dawley rat model of OVX-induced bone loss assessed as protection against microarchitectural deterioration by measuring trabecular bone pattern factor at 100 ug/kg, sc administered 5 days/week for 12 weeks by microcomputed tomographic analysis (reference value: 10.81 +/- 0.68 /millimeter); format: functional
How it was run: (§3)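 Adult female Sprague-Dawley rats were ovariectomized and left 12 weeks to become osteopenic. They then received 12 weeks of once-daily oral gavage (1% gum acacia vehicle) or subcutaneous estradiol, five days a week. Femurs were collected at sacrifice and scanned by micro-CT for BMD and trabecular microarchitecture. Ten rats per group; mean ± SEM.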

Rattus norvegicus [7] = test: as §2, with “number” for “bone pattern factor”, “0.56” for “10.81”, “0.06” for “0.68”; format: functional; how it was run: as §3
[8] = biological target: T1, I-kappa-B kinase (Rattus norvegicus); test: Inhibition of IKK in TNFalpha-simulated Sprague-Dawley rat calvarial osteoblasts assessed as ratio of Bcl2 level to beta-actin level at 10 nM after 24 hrs by Western blot analysis (reference value: […]); format: cell-based; conditions: Calvarial osteoblast
[9] = Toxicity in Sprague-Dawley rat model of OVX-induced bone loss assessed as luminal epithelial height at 100 ug/kg, sc for 12 weeks (reference value: 27.29 +/- 0.96 umeter); format: organism-based; conditions: in vivo, 0.1 mg/kg, 2016 h
[10] = Toxicity in Sprague-Dawley rat model of OVX-induced bone loss assessed as total uterine area at 100 ug/kg, sc for 12 weeks (reference value: 0.11 +/- 0.003 mm2); format: organism-based; conditions: in vivo, 0.1 mg/kg, 2016 h
[11] = biological target: T1, I-kappa-B kinase (Rattus norvegicus); test: Inhibition of IKK in Sprague-Dawley rat calvarial osteoblasts assessed as reduction in TNFalpha-induced IkBalpha phosphorylation by measuring ratio of phosphorylated IkBalpha level to beta-actin level at 10 nM after 24 hrs by Western blot analysis (reference value: 2.32); format: cell-based; conditions: Calvarial osteoblast
How it was run: (§4)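 Primary osteoblasts from pooled calvaria of 1-2 day SD rat pups (sequential dispase/collagenase digestion) were grown to 60-70% confluence. They were treated with 17β-estradiol 10 nM in the presence of TNFα 10 ng·ml⁻¹ for 24 h. Whole-cell lysates were immunoblotted, and bands were detected by ECL. Densitometry was normalised to β-actin.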

[12] = biological target: T1, I-kappa-B kinase (Rattus norvegicus); test: Inhibition of IKK in TNFalpha-simulated Sprague-Dawley rat calvarial osteoblasts assessed as ratio of Bax level to beta-actin level at 10 nM after 24 hrs by Western blot analysis (reference value: 1.25); format: cell-based; conditions: Calvarial osteoblast; how it was run: as §4
[13] = biological target: T1, I-kappa-B kinase (Rattus norvegicus); test: Inhibition of IKK in Sprague-Dawley rat calvarial osteoblasts assessed as reduction in TNFalpha-induced NFkB signaling by measuring ratio of nuclear p65 level to beta-actin level at 10 nM after 24 hrs by Western blot analysis (reference value: 2.97); format: cell-based; conditions: Calvarial osteoblast
Rattus norvegicus [14] = test: Antiosteoporotic activity in Sprague-Dawley rat model of OVX-induced bone loss assessed as increase in femoral bone strength by measuring stiffness at 100 ug/kg, sc administered 5 days/week for 12 weeks by 3 point bending test (reference value: 122.07 +/- 12.18 N/mm); format: functional
Rattus norvegicus [15] = test: as §2, with “structural model index” for “trabecular bone pattern factor”, “2.07” for “10.81”, “0.06)” for “0.68 /millimeter)”; format: functional
Rattus norvegicus [16] = test: as §2, with “separation” for “bone pattern factor”, “1.31” for “10.81”, “0.06 millimeter)” for “0.68 /millimeter)”; format: functional; how it was run: as §3
Rattus norvegicus [17] = test: as §2, with “ratio of” for “trabecular”, “volume/[…]” for “pattern factor”, “4.68” for “10.81”, “0.58%)” for “0.68 /millimeter)”; format: functional
[18] = biological target: T1, I-kappa-B kinase (Rattus norvegicus); test: Inhibition of IKK in Sprague-Dawley rat calvarial osteoblasts assessed as reduction in TNFalpha-induced beta-catenin degradation by measuring ratio of beta-catenin level to beta-actin level at 10 nM after 24 hrs by Western blot analysis (reference value: 0.32); format: cell-based; conditions: Calvarial osteoblast; how it was run: as §4
Rattus norvegicus [19] = test: Antiosteoporotic activity in Sprague-Dawley rat model of OVX-induced bone loss assessed as increase in femoral bone strength by measuring energy at 100 ug/kg, sc administered 5 days/week for 12 weeks by 3 point bending test (reference value: 46.27 +/- 4.36 mJ); format: functional
[20] = biological target: T1, I-kappa-B kinase (Rattus norvegicus); test: Inhibition of IKK in TNFalpha-simulated Sprague-Dawley rat calvarial osteoblasts assessed as ratio of IkBalpha level to beta-actin level at 10 nM after 24 hrs by Western blot analysis (reference value: 0.78); format: cell-based; conditions: Calvarial osteoblast; how it was run: as §4
[21] = biological target: T1, I-kappa-B kinase (Rattus norvegicus); test: Inhibition of IKK in TNFalpha-simulated Sprague-Dawley rat calvarial osteoblasts assessed as ratio of Bcl-xL level to beta-actin level at 10 nM after 24 hrs by Western blot analysis (reference value: 0.69); format: cell-based; conditions: Calvarial osteoblast; how it was run: as §4
Rattus norvegicus [22] = test: Antiosteoporotic activity in Sprague-Dawley rat model of OVX-induced bone loss assessed as decrease in serum CTX level at 100 ug/kg, sc administered 5 days/week for 12 weeks by ELISA; format: functional, organism-based
How it was run: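 Ovariectomy model as above: 12 weeks of osteopenia, then 12 weeks of daily gavage or subcutaneous estradiol. Serum was separated at autopsy, and CTX and PINP were measured by ELISA kits.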

[23] = Toxicity in Sprague-Dawley rat model of OVX-induced bone loss assessed as luminal area at 100 ug/kg, sc for 12 weeks (reference value: 0.01 +/- 0.0004 mm2); format: organism-based; conditions: in vivo, 0.1 mg/kg, 2016 h
[24] = Induction of osteoblast differentiation in Sprague-Dawley rat calvarial osteoblasts assessed as alkaline phosphatase activity after 48 hrs using PNPP as substrate by spectrophotometric method; format: functional, cell-based
How it was run: (§5)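 Calvarial osteoblasts at 2 × 10³ cells/well. Treated 48 h with varied concentrations in differentiation medium (5% charcoal-treated FBS, 10 mM β-glycerophosphate, 50 µg·mL⁻¹ ascorbic acid). Total ALP read with PNPP substrate at 405 nm. Cell-free wells check for compound interference with substrate or absorbance.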

Calvarial osteoblast = test: Induction of osteoblast differentiation in Sprague-Dawley rat calvarial osteoblasts assessed as alkaline phosphatase activity at 0.000001 to 1 uM after 48 hrs using PNPP as substrate by spectrophotometric method relative to control; format: functional, cell-based; how it was run: as §5
[25] = Induction of osteoblast differentiation in Sprague-Dawley rat calvarial osteoblasts assessed as alkaline phosphatase activity at 100 pM after 48 hrs using PNPP as substrate by spectrophotometric method relative to control; format: functional; how it was run: as §5

EC50 ([24]; calvarial osteoblast): Not Active | Emax (Calvarial osteoblast): inactive
SMILES: CCOC(=O)c1cc2c([nH]c3ccccc32)c(C(c2nnnn2C(C)(C)C)N2CCOCC2)n1 (stereo not given)

EC50 ([24]; calvarial osteoblast): Not Active | Emax (Calvarial osteoblast): inactive
SMILES: CCOC(=O)c1cc2c([nH]c3ccccc32)c(C(NC(C)(C)C)c2nnnn2C(C)(C)C)n1 (stereo not given)

EC50 ([24]; calvarial osteoblast): Not Active | Emax (Calvarial osteoblast): inactive
SMILES: CCOC(=O)c1cc2c([nH]c3ccccc32)c(C(c2nnnn2C(C)(C)C)N2CCN(C(=O)c3ccco3)CC2)n1 (stereo not given)

Second part, the molecule before the results:

SMILES: C[C@]12CC[C@@H]3c4ccc(O)cc4CC[C@H]3[C@@H]1CC[C@@H]2O [ESTRADIOL]
inhibition [1]: Active | Ratio [2]: 1.45 | Activity (Rattus norvegicus [3]): 1.06 micrometer/day | Activity (Rattus norvegicus [4]): 1.04 um3/um2/day | Activity [5]: 0.45 g | Activity (Rattus norvegicus [6]): 5.99 /millimeter | Activity (Rattus norvegicus [7]): 1.55 /millimeter | Ratio [8]: 1.45 | Activity [9]: 17.8 um | Activity [10]: 0.87 mm2 | Ratio [11]: 1.26 | Ratio [12]: 0.65 | Ratio [13]: 1.41 | Activity (Rattus norvegicus [14]): 171.75 N/mm | Activity_index (Rattus norvegicus [15]): 1.6 | Activity (Rattus norvegicus [16]): 0.68 mm | Ratio (Rattus norvegicus [17]): 11.09% | Ratio [18]: 0.81 | Activity (Rattus norvegicus [19]): 62.77 mJ | Ratio [20]: 0.66 | Ratio [21]: 0.9 | Activity (Rattus norvegicus [22]): inactive | Activity [23]: 0.054 mm2

SMILES: COC(=O)c1cc2c([nH]c3ccccc32)c(C(NC(C)(C)C)c2nnnn2C(C)(C)C)n1 (stereo not given)
EC50 ([24]; calvarial osteoblast): Not Active | Emax (Calvarial osteoblast): inactive

SMILES: COC(=O)c1cc2c([nH]c3ccccc32)c(C(NCc2ccc(C)cc2)c2nnnn2C(C)(C)C)n1 (stereo not given)
EC50 ([24]; calvarial osteoblast): Not Active | Emax (Calvarial osteoblast): inactive

SMILES: COC(=O)c1cc2c([nH]c3ccccc32)c(C(NCc2ccccc2)c2nnnn2C(C)(C)C)n1 (stereo not given)
EC50 ([24]; Rattus norvegicus, Sprague-Dawley, Calvarial osteoblast, 48 h, read-out: EC50): 468 nM | Emax at 0.0001 µM [25]: 29%
